From ChEMBL document CHEMBL1795280, “Design, synthesis and activity of a potent, selective series of N-aryl pyridinone inhibitors of p38 kinase” (Bioorg Med Chem Lett, 2011)

Assays:
[1] = biological target: Mitogen-activated protein kinase 14 (Homo sapiens, UniProt Q16539); experiment: Inhibition of p38alpha assessed as phosphorylation of […] after 60 mins by fluorescence assay
Procedure, shortened: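 Cascade assay in which activated p38α (6 pM final) activates unactivated MK2 (1 nM), which phosphorylates FITC-labelled Hsp27 peptide (1 nM) with […]. Inhibitor 0.2–10,000 nM. Room temperature, 60 min, EDTA quench. Phospho-peptide quantified by Caliper LabChip; IC50.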

[2] = Solubility of the compound; type: physicochemical
Rattus norvegicus = experiment: Antiinflammatory activity in Lewis rat assessed as inhibition of LPS-induced TNFalpha production at 5 mg/kg, po administered 4 hrs before LPS challenge by ELISA; type: functional
Procedure, shortened: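 Adult male Lewis rats (225–250 g), fasted 18 h with free access to water. Compound or vehicle given by oral gavage (1 mL). LPS (E. coli 0111:B4) given 1 mg/kg i.v. in saline 2, 4 or 6 h later. Serum taken by cardiac puncture 90 min after LPS. TNFα quantified against a recombinant rat TNF standard curve with a four-parameter fit. Two vehicle groups per experiment, three experiments.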

[3] = Bioavailability in iv and po dosed Sprague-Dawley rat; type: ADME, organism-based; conditions: in vivo
[4] = Half life in iv and po dosed Sprague-Dawley rat; type: ADME, organism-based; conditions: in vivo
[5] = Metabolic stability in rat liver microsomes assessed as compound remaining at 2 uM after 45 mins by LC/MS analysis; type: ADME, Microsome; conditions: read-out: Stability
PBMC = experiment: Antiinflammatory activity in human PBMC assessed as inhibition of LPS-induced TNFalpha production treated 1 hr before LPS challenge measured after 18 hrs; type: functional, cell-based
Procedure, shortened: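 PBMCs isolated by Ficoll from heparinized blood of two healthy donors, in DMEM with 5% endotoxin-free FBS, 2.5 × 10⁵ cells/well. Pretreated 1 h with compound (0.0001–25 µM range), then stimulated 18 h with 22 ng/ml LPS. Final DMSO 0.25%. Secreted TNFα measured by MSD; IC50 reported.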

[6] = Clearance in iv and po dosed Sprague-Dawley rat; type: ADME, organism-based; conditions: in vivo
[7] = Metabolic stability in human liver microsomes assessed as compound remaining at 2 uM after 45 mins by LC/MS analysis; type: ADME, Microsome; conditions: read-out: Stability

Sequence of Mitogen-activated protein kinase 14 (Q16539 whole entry): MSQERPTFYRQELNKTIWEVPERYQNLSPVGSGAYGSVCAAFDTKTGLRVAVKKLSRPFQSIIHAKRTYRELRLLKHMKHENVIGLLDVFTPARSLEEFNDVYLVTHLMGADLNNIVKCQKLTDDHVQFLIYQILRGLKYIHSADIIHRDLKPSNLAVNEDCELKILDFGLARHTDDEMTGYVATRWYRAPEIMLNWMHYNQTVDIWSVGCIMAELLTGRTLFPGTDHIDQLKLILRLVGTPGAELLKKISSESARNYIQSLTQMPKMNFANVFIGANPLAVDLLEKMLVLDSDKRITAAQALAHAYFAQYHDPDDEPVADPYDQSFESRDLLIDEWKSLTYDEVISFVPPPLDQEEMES

## Cc1cc(OCc2ccc(F)cc2F)c(Br)c(=O)n1-c1cccc(CNC(=O)CO)c1
[1]
  IC50: 0.175 µM

## Cc1cc(OCc2ccc(F)cc2F)c(Br)c(=O)n1-c1cccc(CNC(N)=O)c1
[1]
  IC50: 0.251 µM

## CNC(=O)c1cccc(-n2c(C)cc(OCc3ccc(F)cc3F)c(Br)c2=O)c1
[2]
  solubility: < 10 µg/mL
Rattus norvegicus
  inhibition in vivo at 5 mg/kg: 70%
[1]
  IC50: 0.017 µM
[3]
  bioavailability: 3%
[4]
  half-life: 3.1 h
[5]
  remaining at 0.75 h, 2 µM: 92%
PBMC
  IC50: 0.045 µM
[6]
  clearance: 8.1 mL/min/kg
[7]
  remaining at 0.75 h, 2 µM: 95%

## Cc1cc(OCc2ccc(F)cc2F)c(Br)c(=O)n1-c1c(Cl)cccc1Cl
[1]
  IC50: 0.001 µM

## O=c1c(Br)c(OCc2ccc(F)cc2F)cc(CN2CCOCC2)n1-c1c(F)cccc1F
[1]
  IC50: 0.009 µM

## Cc1cc(OCc2ccc(F)cc2F)c(Br)c(=O)n1-c1ccc(CNC(=O)CN)cc1
Rattus norvegicus
  inhibition in vivo at 5 mg/kg: 64%
[1]
  IC50: 0.015 µM
[5]
  remaining at 0.75 h, 2 µM: 91%
PBMC
  IC50: 0.118 µM
[7]
  remaining at 0.75 h, 2 µM: 97%

## Cc1cc(OCc2ccc(F)cc2F)c(Br)c(=O)n1-c1ccc(C(N)=O)cc1
[1]
  IC50: 0.122 µM

## Cc1cc(OCc2ccc(F)cc2F)c(Br)c(=O)n1-c1c(F)cccc1F
[2]
  solubility: < 10 µg/mL
Rattus norvegicus
  inhibition in vivo at 5 mg/kg: 38%
[1]
  IC50: 0.003 µM
[3]
  bioavailability: 19%
[4]
  half-life: 1.9 h
[5]
  remaining at 0.75 h, 2 µM: 80%
PBMC
  IC50: 0.022 µM
[6]
  clearance: 28.7 mL/min/kg
[7]
  remaining at 0.75 h, 2 µM: 60%

## Cc1cc(OCc2ccc(F)cc2F)c(Br)c(=O)n1-c1c(F)cc(N2CCN(C)CC2)cc1F
[1]
  IC50: 0.014 µM

## Cc1cc(OCc2ccc(F)cc2F)c(Br)c(=O)n1-c1c(F)cc(O)cc1F
[1]
  IC50: 0.015 µM

## Cc1cc(OCc2ccccc2)c(Br)c(=O)n1-c1c(Cl)cccc1Cl
[1]
  IC50: 0.03 µM

## CNC(=O)c1ccc(-n2c(C)cc(OCc3ccc(F)cc3F)c(Br)c2=O)cc1
[1]
  IC50: 0.126 µM

## O=c1c(Br)c(OCc2ccc(F)cc2F)cc(CO)n1-c1c(F)cccc1F
[2]
  solubility: < 10 µg/mL
Rattus norvegicus
  inhibition in vivo at 5 mg/kg: 93%
[1]
  IC50: 0.005 µM
[3]
  bioavailability: 19%
[4]
  half-life: 8.9 h
[5]
  remaining at 0.75 h, 2 µM: 65%
PBMC
  IC50: 0.025 µM
[6]
  clearance: 4 mL/min/kg
[7]
  remaining at 0.75 h, 2 µM: 39%

## Cc1cc(OCc2ccc(F)cc2)c(Br)c(=O)n1-c1c(Cl)cccc1Cl
[1]
  IC50: 0.006 µM

## Cc1cc(OCc2ccc(F)cc2F)c(Br)c(=O)n1-c1ccc(CNC(N)=O)cc1
[1]
  IC50: 0.142 µM
